{"data": "Measurements from different studies", "read-out": "metabolic stability", "species": "human", "medium": "liver microsomes", "note": "Compare with care: the assays were run in different laboratories."}
{"concentration": "1 µM", "microsomal CLint [µL/min/mg]": 15, "Compound": "COc1cc2[nH]c(C)c(-c3ccc(N(C)C)cc3)c(=O)c2cc1Cl"}
{"microsomal CLint [µL/min/mg]": 36, "Compound": "c1ccc(-c2nc(NCc3nccs3)c3ccccc3n2)nc1"}
{"concentration": "3 µM", "pH": "pH 7.4", "microsomal CLint [µL/min/mg]": 120, "Compound": "COc1ccn2c(Nc3ccccc3F)c(-c3ccncn3)nc2c1"}
{"concentration": "1 µM", "microsomal CLint [µL/min/mg]": 20, "Compound": "COc1cc2[nH]c(C)c(-c3ccc(N(C)C)nc3)c(=O)c2cc1Cl"}
{"microsomal CLint [µL/min/mg]": 82.4, "Compound": "O=S(=O)(c1ccc(-c2ccc3nccc(Nc4ccncc4)c3c2)cc1)N1CCOCC1"}
{"microsomal CLint [µL/min/mg]": 165, "Compound": "Oc1cccc(-c2nc(N3CCC(c4ccccn4)C3)c3ccccc3n2)c1 (centres unmarked)"}
{"concentration": "1 µM", "microsomal CLint [µL/min/mg]": 25, "Compound": "COc1cc2[nH]c(C)c(-c3ccccc3C)c(=O)c2cc1Cl"}
{"concentration": "3 µM", "pH": "pH 7.4", "microsomal CLint [µL/min/mg]": 17, "Compound": "Cn1cnc(-c2nc3ccccn3c2Nc2ccc(F)cc2)c1"}
{"microsomal CLint [µL/min/mg]": 261, "Compound": "N#Cc1cccc(-c2nc(N3CCC(c4ccccn4)C3)c3ccccc3n2)c1 (centres unmarked)"}
{"concentration": "3 µM", "pH": "pH 7.4", "microsomal CLint [µL/min/mg]": "< 3", "Compound": "C[S+]([O-])c1ccc(-c2c(-c3ccccn3)nc3n2CCC3)cc1 (centres unmarked)"}
{"microsomal CLint [µL/min/mg]": 13.3, "Compound": "O=S(=O)(c1ccc(-c2ccc3ncccc3c2)cc1)N1CCOCC1"}
{"microsomal CLint [µL/min/mg]": 62, "Compound": "c1ccc(-c2nc(N3CCCC3)c3ccccc3n2)nc1"}
{"concentration": "3 µM", "pH": "pH 7.4", "microsomal CLint [µL/min/mg]": 170, "Compound": "CN(c1ccc(F)cc1)c1c(-c2cccc(F)n2)nc2ccccn12"}
{"concentration": "1 µM", "microsomal CLint [µL/min/mg]": 59, "Compound": "COc1cc2[nH]c(C)c(-c3ccco3)c(=O)c2cc1Cl"}
